15 compounds from ChEMBL document CHEMBL1154792, “chi-Conopeptide pharmacophore development: toward a novel class of norepinephrine transporter inhibitor (Xen2174) for pain” (J Med Chem, 2009) can be followed below.

The species entered for data set [1] is Rattus norvegicus. Kind of data set: Toxicity in CCI rat pain model assessed as side effects. Format: organism-based. The note with it: in vivo. In short, it runs like this: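 Rats with unilateral sciatic chronic constriction injury received a single intrathecal bolus via an implanted cannula 14 days after surgery, with morphine and vehicle as comparators. Compound-related behavioural observations were recorded alongside von Frey paw-withdrawal testing. Three animals per analogue.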

The target of data set [2] is T1, Sodium-dependent noradrenaline transporter (Homo sapiens, UniProt P23975). Kind of data set: Displacement of [3H]nisoxetine from human NET expressed in COS7 cells. Conditions: for Activity: COS-7. It counts as cell-based. In short, it runs like this: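 Membranes from COS-7 cells transfected with human NET were incubated with [3H]nisoxetine (4.3 nM) with or without peptide (1 nM to 100 μM, triplicate) for 1 h at RT. Filter-retained radioactivity was counted by liquid scintillation, and values are given as pIC50. Data are means of 2–5 experiments in triplicate; peptide concentration was set by calibrated HPLC at 214 nm.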
T1 sequence (P23975 whole entry): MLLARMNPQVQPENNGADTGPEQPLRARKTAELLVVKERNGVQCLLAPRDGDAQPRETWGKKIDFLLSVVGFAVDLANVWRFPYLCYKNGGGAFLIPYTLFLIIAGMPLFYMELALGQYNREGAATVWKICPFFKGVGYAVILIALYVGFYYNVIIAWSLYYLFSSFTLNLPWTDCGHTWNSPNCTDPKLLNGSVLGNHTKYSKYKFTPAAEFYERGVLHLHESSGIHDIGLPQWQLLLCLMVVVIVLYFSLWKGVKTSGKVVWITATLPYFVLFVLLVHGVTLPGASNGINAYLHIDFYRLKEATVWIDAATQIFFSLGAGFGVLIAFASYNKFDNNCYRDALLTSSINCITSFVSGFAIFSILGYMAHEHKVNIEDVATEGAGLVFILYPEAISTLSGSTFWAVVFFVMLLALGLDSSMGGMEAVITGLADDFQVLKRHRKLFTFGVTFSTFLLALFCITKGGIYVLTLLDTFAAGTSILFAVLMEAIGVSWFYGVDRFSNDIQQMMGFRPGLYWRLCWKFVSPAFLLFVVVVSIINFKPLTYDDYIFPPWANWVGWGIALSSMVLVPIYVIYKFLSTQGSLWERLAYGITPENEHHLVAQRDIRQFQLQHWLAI

Data set [3] concerns COS-7. Put plainly: (§1) Displacement of [3H]nisoxetine from rat NET expressed in COS7 cells. Format: cell-based.
Data set [4] has as its system Rattus norvegicus. Kind of data set: Antiallodynic activity in CCI rat pain model assessed as efficayin ipsilateral hind paw withdrawal threshold at 1 nM, iv after 3 hrs. Format: functional, organism-based. In short, it runs like this: (§2)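 Unilateral chronic constriction injury of the sciatic nerve in rats. At 14 days post-surgery, a single bolus was given via a chronically implanted intrathecal cannula; morphine and vehicle were comparators. Mechanical allodynia was measured with calibrated von Frey filaments as paw withdrawal threshold in the ipsilateral hindpaw, relative to the pre-dose value. Three animals per analogue; dose chosen from NET potency.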

The target in data set [5] is T1, Sodium-dependent noradrenaline transporter. The note with it: COS-7.
The subject of data set [6] is COS-7. Kind of data set: Inhibition of rat NET expressed in COS7 cells assessed as inhibition of [3H]norepinephrine uptake. Format: cell-based.
Data set [7] can be described thus: as §1. It counts as cell-based. The note with it: cos-7.
Data set [8] deals with T1, Sodium-dependent noradrenaline transporter. Kind of data set: Inhibition of human NET expressed in COS7 cells assessed as inhibition of [3H]norepinephrine uptake at 1 uM. Format: cell-based. Conditions: COS-7.
Data set [9] has as its system Rattus norvegicus. Put plainly: Antiallodynic activity in CCI rat pain model assessed as efficayin ipsilateral hind paw withdrawal threshold at 0.2 nM, iv. It counts as functional, organism-based. In short, it runs like this:
as §2

Molecules are shown by their SMILES. Active and inactive are the calls of the source.

In the case of `CC(C)C[C@@H]1NC(=O)[C@H](CCCCN)NC(=O)[C@H](Cc2ccc(O)cc2)NC(=O)CNC(=O)[C@@H]2CSSC[C@H](NC1=O)C(=O)N[C@@H](Cc1cnc[nH]1)C(=O)N1CC[C@H](O)[C@H]1C(=O)N[C@H](C(=O)O)CSSC[C@H](NC(=O)[C@@H](NC(=O)CNC(=O)[C@H](N)CCCNC(=N)N)C(C)C)C(=O)N2`, the Activity entry in [1] is “Toxic”. Take `CC(C)C[C@@H]1NC(=O)[C@H](CCCCN)NC(=O)[C@H](Cc2ccc(O)cc2)NC(=O)CNC(=O)[C@@H]2CSSC[C@H](NC1=O)C(=O)N[C@@H](Cc1cnc[nH]1)C(=O)N[C@H](Cc1ccc(O)cc1)C(=O)N[C@H](C(=O)O)CSSC[C@H](NC(=O)[C@@H](NC(=O)CNC(=O)[C@@H]1CCC(=O)N1)C(C)C)C(=O)N2`: the outcome in [2] and in data set [3] was Active.

As for `CC(C)C[C@@H]1NC(=O)[C@H](CCCCN)NC(=O)[C@H](Cc2ccc(O)cc2)NC(=O)CNC(=O)[C@@H]2CSSC[C@H](NC1=O)C(=O)N[C@@H](Cc1cnc[nH]1)C(=O)N1CC[C@H](O)[C@H]1C(=O)N[C@H](C(=O)O)CSSC[C@H](NC(=O)[C@@H](NC(=O)CNC(=O)[C@H](N)CC(N)=O)C(C)C)C(=O)N2`, the Activity entry in [1] was “Toxic”. `CC(C)C[C@@H]1NC(=O)[C@H](CCCCN)NC(=O)[C@H](Cc2ccc(O)cc2)NC(=O)CNC(=O)[C@@H]2CSSC[C@H](NC1=O)C(=O)N[C@@H](Cc1cnc[nH]1)C(=O)N[C@H](CCC(=O)O)C(=O)N[C@H](C(=O)O)CSSC[C@H](NC(=O)[C@@H](NC(=O)CNC(=O)[C@@H]1CCC(=O)N1)C(C)C)C(=O)N2`: the outcome in [2] and in [3] was Active. In the case of `CC(C)C[C@@H]1NC(=O)[C@H](CCCCN)NC(=O)[C@H](Cc2ccc(O)cc2)NC(=O)CNC(=O)[C@@H]2CSSC[C@H](NC1=O)C(=O)N[C@@H](Cc1cnc[nH]1)C(=O)N1CC[C@H](O)[C@H]1C(=O)N[C@H](C(=O)O)CSSC[C@H](NC(=O)[C@@H](NC(=O)CNC(=O)[C@H](CC(N)=O)NC(=O)[C@@H](N)Cc1c[nH]c3ccccc13)C(C)C)C(=O)N2`, the Activity entry in data set [1] was “Toxic”.

Turning to `CCCC[C@H](N)C(=O)NCC(=O)N[C@H](C(=O)N[C@H]1CSSC[C@@H](C(=O)O)NC(=O)[C@@H]2[C@@H](O)CCN2C(=O)[C@H](Cc2cnc[nH]2)NC(=O)[C@@H]2CSSC[C@H](NC1=O)C(=O)NCC(=O)N[C@@H](Cc1ccc(O)cc1)C(=O)N[C@@H](CCCCN)C(=O)N[C@@H](CC(C)C)C(=O)N2)C(C)C`, the Activity entry in [1] was “Toxic”. In the case of `CC(C)C[C@@H]1NC(=O)[C@H](CCCCN)NC(=O)[C@H](Cc2ccc(O)cc2)NC(=O)CNC(=O)[C@@H]2CSSC[C@H](NC1=O)C(=O)N[C@@H](Cc1cnc[nH]1)C(=O)N1Cc3ccccc3C[C@H]1C(=O)N[C@H](C(=O)O)CSSC[C@H](NC(=O)[C@@H](NC(=O)CNC(=O)[C@@H]1CCC(=O)N1)C(C)C)C(=O)N2`, the outcome in data set [2] and in [3] was Active. `CC(C)C[C@@H]1NC(=O)[C@H](CCCCN)NC(=O)[C@H](Cc2ccc(O)cc2)NC(=O)CNC(=O)[C@@H]2CSSC[C@H](NC1=O)C(=O)N[C@@H](Cc1cnc[nH]1)C(=O)N1CC[C@H](O)[C@H]1C(=O)N[C@H](C(=O)O)CSSC[C@H](NC(=O)[C@@H](NC(=O)CNC(=O)[C@@H]1CCC(=O)N1)C(C)C)C(=O)N2`: the result in data set [4] and in data set [8] was Active. Moreover, the logEC50 in data set [5] was -6.74; in [6] it was -6.67. The compound also showed an IC50 in data set [2] of 182 nM. The compound further had a pIC50 in [7] of 6.67. Moreover, in [1], the Activity result was “Toxic”. As to `CC(C)C[C@@H]1NC(=O)[C@H](CCCCN)NC(=O)[C@H](Cc2ccc(O)cc2)NC(=O)CNC(=O)[C@@H]2CSSC[C@H](NC1=O)C(=O)N[C@@H](Cc1cnc[nH]1)C(=O)N[C@H](CCCCN)C(=O)N[C@H](C(=O)O)CSSC[C@H](NC(=O)[C@@H](NC(=O)CNC(=O)[C@@H]1CCC(=O)N1)C(C)C)C(=O)N2`, the result in data set [2] and in [3] was Active. As for `COc1ccc(C[C@H]2CC(=O)N[C@@H](CCCCN)C(=O)N[C@@H](CC(C)C)C(=O)N[C@H]3CSSC[C@H](NC(=O)[C@@H](NC(=O)[C@@H](NC(=O)CNC(=O)[C@@H]4CCC(=O)N4)C(C)C)CSSC[C@@H](C(=O)O)NC(=O)[C@@H]4[C@@H](O)CCN4C(=O)[C@H](Cc4cnc[nH]4)NC3=O)C(=O)NCC(=O)N2)cc1`, in [2], the result was inactive.

For the compound `CC(C)C[C@@H]1NC(=O)[C@H](CCCCN)NC(=O)[C@H](Cc2ccc(O)cc2)NC(=O)CNC(=O)[C@@H]2CSSC[C@H](NC1=O)C(=O)N[C@@H](Cc1cnc[nH]1)C(=O)N1CC[C@H](O)[C@H]1C(=O)N[C@H](C(=O)O)CSSC[C@H](NC(=O)[C@@H](NC(=O)CNC(=O)[C@H](CC(N)=O)NC(=O)[C@@H](N)CCc1ccccc1)C(C)C)C(=O)N2`, the outcome in data set [9] was Active. Further, the Activity entry in data set [1] is “Toxic”. In the case of `COc1ccc(C[C@@H]2NC(=O)CNC(=O)[C@@H]3CSSC[C@H](NC(=O)[C@H](CC(C)C)NC(=O)[C@H](CCCCN)NC2=O)C(=O)N[C@@H](Cc2cnc[nH]2)C(=O)N2CC[C@H](O)[C@H]2C(=O)N[C@H](C(=O)O)CSSC[C@H](NC(=O)[C@@H](NC(=O)CNC(=O)[C@@H]2CCC(=O)N2)C(C)C)C(=O)N3)c(OC)c1`, the result in data set [2] was inactive. On the same count and under the same terms, under `CC(C)C[C@@H]1NC(=O)[C@H](CCCCN)NC(=O)[C@H](Cc2ccc(O)cc2)NC(=O)CNC(=O)[C@@H]2CSSC[C@@H](NC1=O)C(=O)N[C@@H](Cc1cnc[nH]1)C(=O)N1CC[C@H](O)[C@H]1C(=O)N[C@H](C(=O)O)CSSC[C@H](NC(=O)[C@@H](NC(=O)CNC(=O)[C@@H]1CCC(=O)N1)C(C)C)C(=O)N2` stands “inactive”; under `CC(C)C[C@@H]1NC(=O)[C@H](CCCCN)NC(=O)[C@H]2CCCN2C(=O)CNC(=O)[C@@H]2CSSC[C@H](NC1=O)C(=O)N[C@@H](Cc1cnc[nH]1)C(=O)N1CC[C@H](O)[C@H]1C(=O)N[C@H](C(=O)O)CSSC[C@H](NC(=O)[C@@H](NC(=O)CNC(=O)[C@@H]1CCC(=O)N1)C(C)C)C(=O)N2`, “inactive”; under `CC(C)C[C@H]1CC(=O)N[C@H]2CSSC[C@H](NC(=O)[C@@H](NC(=O)[C@@H](NC(=O)CNC(=O)[C@@H]3CCC(=O)N3)C(C)C)CSSC[C@@H](C(=O)O)NC(=O)[C@@H]3[C@@H](O)CCN3C(=O)[C@H](Cc3cnc[nH]3)NC2=O)C(=O)NCC(=O)N[C@@H](Cc2ccc(O)cc2)C(=O)N[C@@H](CCCCN)C(=O)N1`, “Active”.
